# ATG4B inhibitor: ATG4B protease inhibitors, primary screen, biochemical, fluorescence, uHTS; Cysteine protease ATG4B (Homo sapiens), Q9Y4P1; 0.51% of 340,000 active; inhibition, % at 8.33 µM; ATG4B cleavage of LC3-PLA2, NBD-HPC fluorescence, 1 h; in the data active means inhibition above about 40%
# Rin1 Abl inh: inhibitors of Rin1-Abl protein binding, primary screen, biochemical, TR-FRET. inhibition, % at 7.35 µM. AID 588664, 2011. Tyrosine-protein kinase ABL1 (Homo sapiens) + Ras and Rab interactor 1 (Homo sapiens), …. 0.4% of 360,000 active; in the data active means inhibition above about 5%, passing the limit was not always enough
# Tb MetRS inh: T. brucei MetRS inhibitors, primary screen, biochemical, luminescence; methionyl-tRNA synthetase (Trypanosoma brucei brucei); purified T. brucei MetRS, ATP depletion, Kinase-Glo luminescence; inhibition, % at 11.9 µM; 0.4% of 360,000 active; AID 624268, 2012;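 active means inhibition above a per-plate cutoff of the control wells' mean inhibition plus 3 SD, cut at about 5.5% in these data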;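 further: 0% = DMSO wells median and 100% = median of wells with control inhibitor compound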
#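 technique = Kinase-Glo luminescence, ATP depletion format | system = purified MetRS (methionyl-tRNA synthetase) enzyme from Trypanosoma brucei | timing = 15 min preincubation, 2 h reaction, all 25 °C | evaluation = percent inhibition versus plate control medians | dosing = single dose, 11.9 µM final nominal, 0.9% final DMSO | also added = substrates ATP, L-methionine and bulk Escherichia coli tRNA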
# UCH37 inh: inhibitors of human UCH37 deubiquitinase, primary screen, biochemical, Ub-AMC cleavage, fluorescence. Ubiquitin carboxyl-terminal hydrolase isozyme L5 (Homo sapiens), Q9Y5K5. purified proteasome/UCH37. inhibition, % (no concentration beside the values). 0.33% of 330,000 active;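 active means mean inhibition over replicate wells above about 20%, limit read from the data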;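 further: 0% = compound-free wells with enzyme and 100% = wells lacking proteasome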
# Target sequence (Q9Y5K5 whole entry, looked up): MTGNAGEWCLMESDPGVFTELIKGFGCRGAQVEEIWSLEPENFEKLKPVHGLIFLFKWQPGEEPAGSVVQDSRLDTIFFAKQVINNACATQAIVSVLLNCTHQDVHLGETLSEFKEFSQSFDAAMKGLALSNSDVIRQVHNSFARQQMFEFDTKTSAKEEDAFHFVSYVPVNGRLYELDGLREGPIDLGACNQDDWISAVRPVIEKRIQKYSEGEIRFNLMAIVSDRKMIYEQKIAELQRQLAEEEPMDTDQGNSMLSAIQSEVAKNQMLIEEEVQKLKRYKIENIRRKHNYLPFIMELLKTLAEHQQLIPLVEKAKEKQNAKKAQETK
#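 Assay system: Proteasome-bound UCH37. Buffer or medium: pH 7.4 Tris-HCl (50 mM) with ovalbumin, ATP-MgCl2, DTT. Incubation: 30 min preincubation with enzyme, 25 min cleavage at room temperature. Measured by: fluorescence, ex 355 nm, em 460 nm. Read-out basis: percent inhibition. Control set: wells without proteasome as full block, compound-free enzyme plus substrate as uninhibited.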
# An asterisk follows results filed as active; . = no result given. Most compounds without a hit are left out; they make up all but 1.4% or so of the library.
SMILES,ATG4B inhibitor,Rin1 Abl inh,Tb MetRS inh,UCH37 inh
O=C(c1ccccc1)N1CCN(C(=O)c2cc3ccccc3o2)CC1,-3,-2,0,27*
Cc1ccc(S(=O)(=O)/N=C2/C=C(Sc3ncn[nH]3)C(=O)c3ccccc32)cc1,35,17*,3,.
Cc1ccc(Cn2ccsc2=NC(=O)COC(=O)c2ccc(O)cc2O)cc1,-9,3,0,1
Cc1cc2c(c(=O)n1C1CC1)C(c1cccc(Cl)c1)C(C#N)=C(N)O2 (stereo not given),-8,3,63*,0
O=[N+]([O-])c1ccc(CSc2nnc3ccccn23)cc1,-2,1,-1,3
Nc1ccc(N2CCCCC2)c2nonc12,-7,0,4,21*
Cc1cc(OCCCC(=O)NCCc2nnc3ccccn23)ccc1Cl,-7,4,0,2
CCS(=O)(=O)N1CCc2cc(OC)c(OC)cc2C1,-10,2,0,-4
O=C1Cc2ccccc2C(=O)N1Cc1ccccc1,-2,4,0,26*
COc1cc2nc(Nc3ccc(C)c(C)c3)nc(N)c2cc1OC,-23,11,1,-19
CCOc1ccc2[nH]c(C)c(CN3CCOCC3)c(=O)c2c1,3,-4,0,-39
O=C(Nc1nncs1)C12CC3CC(CC(C3)C1)C2,-6,6,0,4
C[C@H]1C=C(C(=O)NCc2nc3ccccc3[nH]2)O[C@@H](OCc2ccc(CO)cc2)C1,2,6,24*,0
CCCC(=O)Nc1sc(C)c(-c2ccc(OC)cc2)c1C#N,-1,0,1,2
O=C(O)c1ccc(N=NNc2cccc([N+](=O)[O-])c2)cc1,8,0,-1,15
O=C(CN1CCCCC1)Nc1nc(-c2ccccc2)cs1,-9,3,0,0
C[C@H](O)[C@@H]1CN2CCc3c([nH]c4ccccc34)[C@@H]2C[C@@H]1N(C)C(=O)Nc1ccccc1,.,1,2,.
O=C(Nc1ccc(Br)cn1)C1CCCN1S(=O)(=O)c1ccccc1 (stereo not given),-2,-2,-3,30*
COC(=O)c1cc[n+](CC(=O)c2ccccc2)cc1,7,0,0,23*
CN(C(=O)c1ccc(NC(=O)Cc2cccc(NC(=O)C3CCN(C(=O)C4CCCC4)CC3)c2)cc1)C1CCCC1,-16,5,0,22*
CCC(=O)NC(c1ccccc1OC)c1ccc2cccnc2c1O (stereo not given),8,14*,-1,3
O=C(Nc1nc2ccccc2[nH]1)c1cccc(S(=O)(=O)N2CCOCC2)c1,-6,-1,0,4
O=C(NN=Cc1ccc(O)c([N+](=O)[O-])c1)c1ccncc1,.,.,.,20*
O=c1cc2oc3cc(O)c(O)cc3c(-c3ccccc3[N+](=O)[O-])c-2cc1O,6,65*,-2,13
N#C/C(=C\c1ccco1)c1nc2ccccc2s1,16,-4,0,7
SMILES,ATG4B inhibitor,Rin1 Abl inh,Tb MetRS inh,UCH37 inh
Cc1ccccc1C=Nn1c(-c2cc(-c3ccccc3)n[nH]2)n[nH]c1=S,.,.,.,3
O=[N+]([O-])c1cccc(-c2csc(NN=Cc3cccc(O)c3)n2)c1,.,.,.,7
O=C1c2cc(CO)cc(O)c2C(=O)c2c(O[C@@H]3OC(CO)[C@@H](O)[C@@H](O)[C@@H]3O)cccc21 (stereo not given in full),-31,-9,0,3
O=C(Nc1ccccc1)C1=C[C@H](c2ccccc2)C[C@H](OCCCCO)O1,-14,-1,0,5
COc1ccc(N=Cc2cc(Cc3ccccc3Cl)cc([N+](=O)[O-])c2O)cc1OC,94*,2,-2,8
O=C(CNC(=O)c1ccccc1F)NCCc1ccc(Cl)cc1Cl,-6,-1,1,-1
CC(Cl)c1cc(-c2ncc(C(F)(F)F)cc2Cl)no1 (stereo not given),-6,1,-1,30*
C#CCOCCOCCOCCNc1nc(N2CCN(C(=O)CCCCCCCCCCNC(=O)Cn3cc(C[C@@H](C)O)nn3)CC2)nc(N2CCN(C(=O)CCCCCCCCCCNC(=O)[C@H](CCCCN)n3cc(CCCC(=O)O)nn3)CC2)n1,-10,6,0,4
CCC(=O)Nc1nnc(-c2cccs2)s1,6,0,0,-38
O=C(CC1C(=O)Nc2ccccc2N1CC(=O)N1CCCC1)Nc1ccc(Br)cc1 (stereo not given),-12,0,19*,-1
Cc1ccccc1C(=O)Nc1ccc(O)cc1C(=O)O,12,0,0,0
